Experimental data as given in ChEMBL document CHEMBL1795202, “An investigation of phenylthiazole antiflaviviral agents” (Bioorg Med Chem, 2011).
Active and inactive are the calls of the source. No cut-off for these calls is given here.

What was measured:
[1] = tested on: Yellow fever virus; experiment: Antiviral activity against luciferase reporting full length Yellow fever virus infected in BHK15 cells assessed as reduction in virus infectivity ncubated at 50 uM at 37 degC for 36 hrs by luciferase reporter gene assay; format: functional; settings: BHK15, 36 h
[2] = Toxicity against uninfected BHK cells assessed as growth inhibition incubated at 37 degC for 36 hrs by XTT assay; format: cell-based, Mesocricetus auratus; settings: hamster
Summary of the method: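 Confluent BHK-15 cells were exposed to serial dilutions of compound (DMSO stocks) for ~36 h at 37 °C, 5% CO2. Medium was then replaced, and XTT substrate was added for 2 h at 37 °C before reading OD450. Values were compared with 1% DMSO-treated cells to calculate GI50.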

[3] = tested on: Yellow fever virus; experiment: microbe, parasite or virus in culture; format: functional, organism-based; settings: BHK15, 36 h
[4] = Therapeutic index, ratio of GI50 for uninfected BHK cells to EC50 for luciferase reporting full length Yellow fever virus; format: cell-based; settings: hamster, read-out: TI
Summary of the method: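 TI is GI50 in uninfected BHK cells (XTT, ~36 h) divided by EC50. EC50 was estimated by nonlinear regression against DMSO-treated infected cells.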

[5] = target: T1, Luciferin 4-monooxygenase (Luciola lateralis) (UniProt Q01158); experiment: Inhibition of firefly luciferase expressed in BHK15 cells transfected with luciferase-pcDNA3 incubated at 37 degC for 20 hrs by luciferase reporter gene assay; format: cell-based; settings: Aquatica lateralis
T1 sequence (whole entry): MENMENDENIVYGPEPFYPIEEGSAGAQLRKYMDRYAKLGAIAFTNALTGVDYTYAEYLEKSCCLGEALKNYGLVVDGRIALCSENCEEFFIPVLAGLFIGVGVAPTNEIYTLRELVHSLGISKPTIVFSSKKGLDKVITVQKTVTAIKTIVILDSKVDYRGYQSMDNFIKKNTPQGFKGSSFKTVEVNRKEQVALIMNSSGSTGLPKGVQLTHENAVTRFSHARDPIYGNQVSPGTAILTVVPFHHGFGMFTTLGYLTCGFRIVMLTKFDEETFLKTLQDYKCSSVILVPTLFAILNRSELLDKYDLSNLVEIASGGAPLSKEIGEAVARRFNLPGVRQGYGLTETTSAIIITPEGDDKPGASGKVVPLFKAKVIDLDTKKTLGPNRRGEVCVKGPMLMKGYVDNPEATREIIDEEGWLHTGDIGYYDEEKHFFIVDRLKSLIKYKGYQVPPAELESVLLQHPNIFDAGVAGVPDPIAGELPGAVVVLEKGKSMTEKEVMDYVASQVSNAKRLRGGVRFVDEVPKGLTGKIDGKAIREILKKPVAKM
Summary of the method: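 BHK-15 cells grown to confluency, transfected with firefly luciferase-pcDNA3 plasmid by Lipofectamine; complexes removed at 3 h and replaced with medium holding serial compound dilutions from DMSO stock; 37 °C, 5% CO2, 20 h. Cells lysed and luminescence read with firefly luciferase substrate; signal compared with 1% DMSO-treated cells. Controls: uninfected, infected, DMSO-treated.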

Structure (SMILES)	inhibition at 50 µM [1] [%]	GI50 at 36 h [2] [µM]	EC50 [3] [µM]	selectivity ratio [4]	inhibition [5]
COC(=O)c1sc(-c2ccccc2Br)nc1C(Br)Br	< 50	–	–	–	–
COC(=O)c1sc(-c2ccc(Cl)c(Cl)c2)nc1C	-8.2	–	–	–	–
COC(=O)c1sc(-c2ccc3ccccc3c2)nc1C(Br)Br	26	–	–	–	–
CCCCc1ccc(-c2nc(C)c(/C(C)=N/NC(=N)N)s2)cc1	99.2	353	2.4	147	inactive
CCCCc1ccc(-c2nc(C)c(C(=O)OC)s2)cc1	91.9	63.1	2.8	22	–
CCCCc1ccc(-c2nc(C)c(C(=O)SC)s2)cc1	94.1	46.5	45.6	1	–
COC(=O)c1sc(-c2ccccc2F)nc1C	< 50	–	–	–	–
COC(=O)c1sc(-c2ccc(C(F)(F)F)cc2)nc1C(Br)Br	91	262	10.6	26	–
COC(=O)c1sc(-c2ccccc2)nc1C(Br)Br	< 50	–	–	–	–
COC(=O)c1sc(-c2ccc(Cl)c(Cl)c2)nc1C(Br)Br	42.2	–	–	–	–
COC(=O)c1sc(-c2ccc(F)cc2)nc1C(Br)Br	< 50	–	–	–	–
COC(=O)c1sc(-c2ccccc2)nc1C	< 50	–	–	–	–
COC(=O)c1sc(-c2ccccc2Br)nc1C	< 50	–	–	–	–
COC(=O)c1sc(-c2ccc(Br)cc2)nc1C(Br)Br	81.9	408	3.3	121	–
COC(=O)c1sc(-c2ccc(C(C)(C)C)cc2)nc1C	< 50	–	–	–	–
COC(=O)c1sc(-c2ccc(Br)cc2)nc1C	< 50	–	–	–	–

Structure (SMILES)	inhibition at 50 µM [1] [%]	GI50 at 36 h [2] [µM]	EC50 [3] [µM]	selectivity ratio [4]	inhibition [5]
COC(=O)c1sc(-c2ccc(F)cc2)nc1C	< 50	–	–	–	–
COC(=O)c1sc(-c2cccc(Br)c2)nc1C(Br)Br	93	26.5	26	1	–
COC(=O)c1sc(Cc2ccccc2)nc1C	-23.8	–	–	–	–
COC(=O)c1sc(-c2ccc(OC)cc2)nc1C(Br)Br	< 50	–	–	–	–
COC(=O)c1sc(Cc2ccc(Cl)cc2)nc1C	-6.5	–	–	–	–
COC(=O)c1sc(-c2ccccc2F)nc1C(Br)Br	< 50	–	–	–	–
Nc1ccccc1SCc1csc(-c2ccc(Cl)cc2)n1	–	61	–	2	–
COC(=O)c1sc(-c2cccc(Br)c2)nc1C	< 50	–	–	–	–
CCCCCc1ccc(-c2nc(C)c(C(=O)OC)s2)cc1	98.6	41.5	38.9	1.1	–
COC(=O)c1sc(-c2ccc(OC)cc2)nc1C	< 50	–	–	–	–
CCCCc1ccc(-c2nc(C)c(C(C)=O)s2)cc1	99.8	59.4	10.1	6	–
CCCCc1ccc(-c2nc(C)c(C(=O)O)s2)cc1	83.2	366	203	–	–
COC(=O)c1sc(-c2ccccc2Cl)nc1C(Br)Br	< 50	–	–	–	–
CCCc1ccc(-c2nc(C)c(C(=O)OC)s2)cc1	83.2	499	34.3	12	–
COC(=O)c1sc(-c2ccccc2Cl)nc1C	< 50	–	–	–	–
